Measured values as given in ChEMBL document CHEMBL1914438, “Synthesis and biological activity of novel N-cycloalkyl-(cycloalkylaryl)-2-[(3-R-2-oxo-2H-[1,2,4]triazino[2,3-c]quinazoline-6-yl)thio]acetamides” (2011).
Activity calls are given as the source filed them. The rule behind the calls is not given here.

Key:
[1] = tested on: Photobacterium leiognathi; test: Antibacterial activity against Photobacterium leiognathi Sh1 assessed as inhibition of bacterial luminescence at 0.1 mg/mL after 10 mins by bioluminometry-based acute action test; format: functional; parameters: scale not given: the % may be the effect or the level left
Procedure, shortened: (§1)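 Marine P. leiognathi Sh1 (Azov Sea shrimp isolate) diluted in chloride solution to 10^5 cells/mL; compounds suspended in DMSO mixed with 1 mL bacterial suspension. Acute test: 10 min at 25 °C, then bioluminescence measured by bioluminometer as % of compound-free control. Tetracycline reference.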

[2] = tested on: Photobacterium leiognathi; test: Antibacterial activity against Photobacterium leiognathi Sh1 assessed as inhibition of bacterial luminescence at 0.1 mg/mL after 10 mins by bioluminometry-based chronic action test; format: functional; parameters: scale not given: the % may be the effect or the level left; settings: in the assay text read “after 16 to 18 hrs” for “after 10 mins”
Procedure, shortened: (§2)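 Chronic (growth plus luminescence) test with P. leiognathi Sh1 at 10^5 cells/mL in chloride solution, compounds added in DMSO. After 10 min at 25 °C, growth medium added at 1:50 and the mix incubated 16–18 h at 30 °C. Luminescence then measured by bioluminometer as % of untreated control. Tetracycline reference.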

[3] = tested on: Photobacterium leiognathi; test: Antibacterial activity against Photobacterium leiognathi Sh1 assessed as inhibition of bacterial luminescence at 0.25 mg/mL after 10 mins by bioluminometry-based chronic action test; format: functional; parameters: scale not given: the % may be the effect or the level left; settings: in the assay text read “after 16 to 18 hrs” for “after 10 mins”; procedure, shortened: as §2
[4] = tested on: Photobacterium leiognathi; test: Antibacterial activity against Photobacterium leiognathi Sh1 at 0.1 to 0.25 ug/mL; format: functional, organism-based
[5] = tested on: Escherichia coli; test: Antibacterial activity against Escherichia coli at 1 to 5 mg/mL after 24 hrs by stiff-plate agar-diffusion method; format: functional, organism-based
Procedure, shortened: (§3)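 Agar diffusion (stiff plate) with test substances at 5 mg/mL in grooves, allowed to diffuse into nutrient agar; inoculum 10^9 c.f.u./mL; bacteria incubated 24 h at 35 °C. Read-out: inhibition zone diameter (not sensitive 11–15 mm, sensitive 16–25 mm, highly sensitive >25 mm). Vancomycin and oxacillin as standards; three repeats.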

[6] = tested on: Staphylococcus aureus; test: Antibacterial activity against Staphylococcus aureus at 1 to 5 mg/mL after 24 hrs by stiff-plate agar-diffusion method; format: functional, organism-based; procedure, shortened: as §3
[7] = tested on: Mycobacterium; test: Antibacterial activity against Mycobacterium luteum at 1 to 5 mg/mL after 24 hrs by stiff-plate agar-diffusion method; format: functional, organism-based; procedure, shortened: as §3
[8] = tested on: Yamadazyma tenuis; test: Antifungal activity against Candida tenuis at 1 to 5 mg/mL after 48 to 72 hrs by stiff-plate agar-diffusion method; format: functional, organism-based
Procedure, shortened: (§4)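 Fungal plates run by stiff-plate agar diffusion, substances applied to grooves at 5 mg/mL; 10^9 c.f.u./mL cells; incubation 48–72 h at 28–30 °C. Inhibition zone diameter scored (11–15 mm not sensitive, 16–25 mm sensitive, >25 mm highly sensitive). Nystatin standard; experiments done three times.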

[9] = tested on: Aspergillus niger; test: Antifungal activity against Aspergillus niger at 1 to 5 mg/mL after 48 to 72 hrs by stiff-plate agar-diffusion method; format: functional, organism-based; procedure, shortened: as §4
[10] = tested on: CCRF-CEM; test: Cytotoxicity against human CCRF-CEM cells assessed as cell growth at 10^-5 M after 48 hrs by SRB assay; format: functional; settings: read-out: Activity
Procedure, shortened: (§5)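 NCI 60-cell-line one-dose primary screen: cells inoculated and preincubated 24–48 h, then test agent added at a single 10^-5 M concentration for a further 48 h. Endpoint is sulforhodamine B protein staining read spectrophotometrically. Reported as percent growth relative to untreated control cells.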

[11] = tested on: SNB-75; test: Cytotoxicity against human SNB75 cells assessed as cell growth at 10^-5 M after 48 hrs by SRB assay; format: functional; settings: SNB-75, 48 h, read-out: Activity
Procedure, shortened: (§6)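 NCI human tumor cell line panel from nine cancer types. Each line was inoculated and preincubated 24–48 h, then exposed to a single concentration (10^-5 M) for 48 h. Growth was read by sulforhodamine B protein staining, measured spectrophotometrically. Value reported as percent growth of treated cells relative to untreated controls.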

[12] = tested on: CAKI-1; test: Cytotoxicity against human Caki1 cells assessed as cell growth at 10^-5 M after 48 hrs by SRB assay; format: functional; settings: CAKI-1, 48 h, read-out: Activity; procedure, shortened: as §5
[13] = tested on: UO-31; test: Cytotoxicity against human UO31 cells assessed as cell growth at 10^-5 M after 48 hrs by SRB assay; format: functional; settings: UO-31, 48 h, read-out: Activity; procedure, shortened: as §6
[14] = tested on: PC-3; test: Cytotoxicity against human PC3 cells assessed as cell growth at 10^-5 M after 48 hrs by SRB assay; format: functional; settings: PC-3, 48 h, read-out: Activity; procedure, shortened: as §6
[15] = tested on: K562; test: Cytotoxicity against human K562 cells assessed as cell growth at 10^-5 M after 48 hrs by SRB assay; format: functional; settings: K562, 48 h, read-out: Activity; procedure, shortened: as §5
[16] = tested on: SR; test: Cytotoxicity against human SR cells assessed as cell growth at 10^-5 M after 48 hrs by SRB assay; format: functional; settings: read-out: Activity; procedure, shortened: as §6
[17] = tested on: A549; test: Cytotoxicity against human A549 cells assessed as cell growth at 10^-5 M after 48 hrs by SRB assay; format: functional; settings: A549, 48 h, read-out: Activity; procedure, shortened: as §5
[18] = tested on: UACC-257; test: Cytotoxicity against human UACC257 cells assessed as cell growth at 10^-5 M after 48 hrs by SRB assay; format: functional; settings: UACC-257, 48 h, read-out: Activity; procedure, shortened: as §6
[19] = tested on: SK-OV-3; test: Cytotoxicity against human SKOV3 cells assessed as cell growth at 10^-5 M after 48 hrs by SRB assay; format: functional; settings: SK-OV-3, 48 h, read-out: Activity; procedure, shortened: as §6
[20] = tested on: MOLT-4; test: Cytotoxicity against human MOLT4 cells assessed as cell growth at 10^-5 M after 48 hrs by SRB assay; format: functional; settings: MOLT-4, 48 h, read-out: Activity; procedure, shortened: as §6
[21] = tested on: EKVX; test: Cytotoxicity against human EKVX cells assessed as cell growth at 10^-5 M after 48 hrs by SRB assay; format: functional; settings: read-out: Activity; procedure, shortened: as §5
[22] = tested on: SF-295; test: Cytotoxicity against human SF295 cells assessed as cell growth at 10^-5 M after 48 hrs by SRB assay; format: functional; settings: SF-295, 48 h, read-out: Activity; procedure, shortened: as §6
[23] = tested on: SK-MEL-5; test: Cytotoxicity against human SK-MEL-5 cells assessed as cell growth at 10^-5 M after 48 hrs by SRB assay; format: functional; settings: SK-MEL-5, 48 h, read-out: Activity; procedure, shortened: as §6
[24] = tested on: Photobacterium leiognathi; test: Antibacterial activity against Photobacterium leiognathi Sh1 assessed as inhibition of bacterial luminescence at 0.025 mg/mL after 10 mins by bioluminometry-based chronic action test; format: functional; parameters: scale not given: the % may be the effect or the level left; settings: in the assay text read “after 16 to 18 hrs” for “after 10 mins”; procedure, shortened: as §2
[25] = tested on: Photobacterium leiognathi; test: Antibacterial activity against Photobacterium leiognathi Sh1 assessed as inhibition of bacterial luminescence at 0.25 mg/mL after 10 mins by bioluminometry-based acute action test; format: functional; parameters: scale not given: the % may be the effect or the level left; procedure, shortened: as §1
[26] = tested on: Photobacterium leiognathi; test: Antibacterial activity against Photobacterium leiognathi Sh1 assessed as inhibition of bacterial luminescence at 0.025 mg/mL after 10 mins by bioluminometry-based acute action test; format: functional; parameters: scale not given: the % may be the effect or the level left; procedure, shortened: as §1
[27] = tested on: Escherichia coli; test: Antibacterial activity against Escherichia coli assessed as zone of inhibition at 0.01 mg/mL after 24 hrs by stiff-plate agar-diffusion method; format: functional
Procedure, shortened: (§7)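 Stiff-plate agar diffusion. Inoculum 10^9 c.f.u./mL. Compounds were streaked across grooves in the agar nutrient plate and left to diffuse. Plates were incubated 24 h at 35 °C. Read-out was inhibition zone diameter: 11–15 mm not sensitive, 16–25 mm sensitive, >25 mm highly sensitive. Vancomycin and oxacillin were the standards. Three repeats.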

[28] = tested on: Staphylococcus aureus; test: Antibacterial activity against Staphylococcus aureus assessed as zone of inhibition at 0.01 mg/mL after 24 hrs by stiff-plate agar-diffusion method; format: functional; procedure, shortened: as §7
[29] = tested on: Mycobacterium; test: Antibacterial activity against Mycobacterium luteum assessed as zone of inhibition at 0.01 mg/mL after 24 hrs by stiff-plate agar-diffusion method; format: functional; procedure, shortened: as §7
[30] = tested on: Yamadazyma tenuis; test: Antifungal activity against Candida tenuis assessed as zone of inhibition at 0.01 mg/mL after 48 to 72 hrs by stiff-plate agar-diffusion method; format: functional
Procedure, shortened: (§8)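 Fungi were tested by stiff-plate agar diffusion from a 10^9 c.f.u./mL inoculum. Compounds were placed in agar grooves and allowed to diffuse. Incubation was 48–72 h at 28–30 °C. Inhibition zone diameter was scored as not sensitive (11–15 mm), sensitive (16–25 mm) or highly sensitive (>25 mm). Nystatin was the standard. Experiments were done in triplicate.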

[31] = tested on: Aspergillus niger; test: Antifungal activity against Aspergillus niger assessed as zone of inhibition at 0.01 mg/mL after 48 to 72 hrs by stiff-plate agar-diffusion method; format: functional; procedure, shortened: as §8

Compound: Cc1ccc(-c2nn3c(SCC(=O)O)nc4ccccc4c3nc2=O)cc1
- Activity [1]: 20%
- Activity [2]: 255.3%
- Activity [3]: 0%
- Activity [4]: inactive
- Activity [5]: inactive
- Activity [6]: inactive
- Activity [7]: inactive
- Activity [8]: inactive
- Activity [9]: inactive
- growth at 10 µM [10]: 95.6%
- growth at 10 µM [11]: 74.2%
- growth at 10 µM [12]: 82.8%
- growth at 10 µM [13]: 85.3%
- growth at 10 µM [14]: 86.5%
- growth at 10 µM [15]: 94.5%
- growth at 10 µM [16]: 68%
- growth at 10 µM [17]: 96.5%
- growth at 10 µM [18]: 95.1%
- growth at 10 µM [19]: 89.9%
- growth at 10 µM [20]: 84.9%
- growth at 10 µM [21]: 95%
- growth at 10 µM [22]: 84.3%
- growth at 10 µM [23]: 96%
- Activity [24]: 93.3%
- Activity [25]: 0%
- Activity [26]: 91.7%

Compound: NYSTATIN
- inhibition zone (IZ) [27]: 0 mm
- inhibition zone (IZ) [28]: 11 mm
- inhibition zone (IZ) [29]: 15 mm
- inhibition zone (IZ) [30]: 24 mm
- inhibition zone (IZ) [31]: 25 mm
